Measurements: paper PMC10288500 (ACS Bio & Med Chem Au, 2023)

What was measured:
TNF = conditions: read-out: EC50, inhibition of NF-κB; cited from earlier work
TNFR1 = biological target: T1, TNFR1 (Homo sapiens, UniProt P19438); experiment: IκB degradation assay; format: cell-based; conditions: HEK293 cells, 0.01 to 500 nM
T1 sequence (P19438 30-455): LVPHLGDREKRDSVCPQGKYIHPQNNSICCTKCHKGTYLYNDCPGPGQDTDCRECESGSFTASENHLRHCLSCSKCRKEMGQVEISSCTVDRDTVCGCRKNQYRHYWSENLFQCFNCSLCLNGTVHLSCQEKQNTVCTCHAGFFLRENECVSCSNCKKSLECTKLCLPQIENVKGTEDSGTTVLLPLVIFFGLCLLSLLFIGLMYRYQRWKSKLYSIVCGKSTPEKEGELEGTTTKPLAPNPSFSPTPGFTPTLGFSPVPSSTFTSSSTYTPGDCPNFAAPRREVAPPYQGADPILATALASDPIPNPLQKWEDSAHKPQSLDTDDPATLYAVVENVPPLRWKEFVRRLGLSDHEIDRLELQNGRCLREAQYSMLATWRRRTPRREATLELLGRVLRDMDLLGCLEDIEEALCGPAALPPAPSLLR
Procedure, shortened: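 HEK293 seeded at 0.4 million/mL in six-well plates overnight, then given compound 0.01–500 nM or DMSO for 2 h, then TNF 10 ng/mL for 30 min. Lysis in native buffer with protease inhibitor, 30 min on ice; BCA. 80 μg protein run on SDS–PAGE, immunoblotted for IκBα and β-actin. Bands quantified by densitometry (n = 3).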

HEK293 cells = experiment: MTT cytotoxicity assay; format: cell-based; conditions: 0.0001 nM–10 μM, 24 h
Procedure, shortened: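 HEK293 plated at 7500 cells/well and grown 24 h at 37 °C, 5% CO2. Exposed to compound 0.0001 nM–10 μM for 24 h at 37 °C. Viability read by MTT on a multimode plate reader.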

TRADD = experiment: TRADD-induced NF-κB activation assay; format: cell-based; conditions: HEK293 cells overexpressing TRADD, 0.01 to 500 nM, without TNF
Procedure, shortened: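 HEK293 (0.8 million/well, six-well) transfected with 1 μg NF-κB firefly reporter, 0.1 μg Renilla reporter, 1 μg TRADD plasmid and 0.4 μg empty vector (2.5 μg total); controls received empty vector instead of TRADD. Replated at 7500 cells/well after 3 h. Compound 0.01–500 nM or DMSO added 5 h later. Dual luciferase read 24 h post-treatment. Means ± SD, three experiments.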

[1] = tested on: IL-1α-induced NF-κB activation; experiment: IL-1α-induced NF-κB activation assay; format: cell-based; conditions: HEK293 cells, IL-1α 10 ng/mL, 0.01 to 500 nM, 24 h
Procedure, shortened: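 HEK293 cells were transfected with NF-κB firefly/Renilla luciferase reporters and replated next day at 7500 cells/well in phenol red–free DMEM. Compound 0.01–500 nM or DMSO was incubated with or without IL-1α 10 ng/mL for 24 h at 37 °C. Sequential firefly and Renilla luminescence read with Dual-Glo reagents. Means ± SD of three experiments.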

TNFR2 = biological target: T2, TNFR2 (Homo sapiens, UniProt P20333); experiment: RelB transcription factor activity assay; format: cell-based; conditions: HUVEC cells, 250 nM, densitometry
T2 sequence (P20333 23-461): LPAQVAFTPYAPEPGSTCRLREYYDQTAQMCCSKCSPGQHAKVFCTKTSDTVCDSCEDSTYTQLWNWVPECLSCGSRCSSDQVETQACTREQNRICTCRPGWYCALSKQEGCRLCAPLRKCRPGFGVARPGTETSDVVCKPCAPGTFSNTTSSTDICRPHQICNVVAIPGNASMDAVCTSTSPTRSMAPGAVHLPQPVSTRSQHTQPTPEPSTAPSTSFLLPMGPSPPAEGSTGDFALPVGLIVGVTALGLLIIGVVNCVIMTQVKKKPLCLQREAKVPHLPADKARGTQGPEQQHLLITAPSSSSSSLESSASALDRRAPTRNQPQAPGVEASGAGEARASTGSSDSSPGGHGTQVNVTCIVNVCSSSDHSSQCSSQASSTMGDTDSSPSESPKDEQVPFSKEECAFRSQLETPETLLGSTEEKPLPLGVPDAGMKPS
Procedure, shortened: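 HUVEC grown on gelatin-coated dishes in EGM-2 with 2% FBS, plated 1 million/well overnight, then transfected with 0.5 μg membrane TNF plasmid. After 6 h, medium replaced and compound (250 nM) added overnight. Lysates in native buffer, BCA, SDS–PAGE, immunoblotted for RelB; bands quantified by densitometry.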

[2] = Solubility by dynamic light scattering; format: physicochemical

SMILES	EC50 (TNF)	extent of inhibition of TNF-induced IκB degradation (TNFR1)	cytotoxicity (MTT) (HEK293 cells)	effect on TRADD-induced NF-κB activation (TRADD)	effect on IL-1α-induced NF-κB activation [1]	effect on membrane TNF-TNFR2-induced activation of RelB (TNFR2)	aggregation by DLS at 200 μM [2]
Cc1ccc(C)c(Cn2c(C(O)c3ccncc3)nc3ccc(-c4cnn(C)c4)cc32)c1 (stereo not shown) [UCB-9260]	250 nM	–	–	–	–	–	–
COc1cc(C(=O)NS(=O)(=O)c2ccccc2C)ccc1Cc1cn(C)c2ccc(NC(=O)OC3CCCC3)cc12 [zafirlukast]	–	partially inhibited	No appreciable cytotoxicity	little effect	failed to mitigate	minimal effect	aggregation
